Measured values reported in ChEMBL document CHEMBL5724801, “EUbOPEN Chemogenomics Library - Multiplex” (2024).
“And” between values parts separate entries of the source, which are not always exact repeats. Equal entries are not always repeated.

Legend:
Format in all cases: toxicity, cell-based
[1] = system: U2OS; experiment: Multiplex assay against U2OS; conditions: human
In short: (§1)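 Compound was added to live cells that had been stained at seeding with Hoechst33342, BioTracker Green Microtubule Cytoskeleton Dye, MitoTracker Red and Annexin V Alexa Fluor 680, and imaging followed on a CQ1 microscope at 37°C and 5% CO2. CellPathfinder machine-learning gating divided cells into Hoechst high-intensity objects or normal cells, normal cells into healthy, pyknosed or fragmented nuclei, and pyknosed cells into mitotic or apoptotic. Tubulin, mitochondrial-mass and membrane-permeability phenotypes are per cents of healthy-nucleus cells.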

[2] = system: HEK-293T; experiment: Multiplex assay against HEK293T; conditions: human; in short: as §1
[3] = system: Fibroblast; experiment: Multiplex assay against human fibroblast; in short: as §1
[4] = 12 h, 1 µM, compound concentration 1 uM
[5] = 12 h, 10 µM, compound concentration 10 uM
[6] = 24 h, 1 µM, compound concentration 1 uM
[7] = 24 h, 10 µM, compound concentration 10 uM
[8] = 48 h, 1 µM, compound concentration 1 uM
[9] = 48 h, 10 µM, compound concentration 10 uM

NCCc1cn(S(=O)(=O)c2c(Cl)nc3sccn23)c2ccccc12.O=C(O)C(=O)O
Population Apoptotic (%) [1, 4]: 66% and 81% | Population Fragmented Nuclei (%) [1, 4]: 30% and 17% | Population Healthy Nuclei (%) [1, 4]: 58% and 72% | Population Hoechst High Intensity Objects (%) [1, 4]: 1% | Population Membrane Permeable-Phenotype (%) [1, 4]: 9% and 4% | Population Mitochondria Different-Phenotype (%) [1, 4]: 6% and 8% | Population Mitotic Cells (%) [1, 4]: 33% and 18% | Population Normal (%) [1, 4]: 98% | Population Pyknosed Nuclei (%) [1, 4]: 10% and 9% | Population Tubulin-Different-Phenotype (%) [1, 4]: 6% | Total Cell Count [1, 4]: 280 and 116 | Population Apoptotic (%) [1, 5]: 71% and 82% | Population Fragmented Nuclei (%) [1, 5]: 26% and 20% | Population Healthy Nuclei (%) [1, 5]: 42% and 53% | Population Hoechst High Intensity Objects (%) [1, 5]: 5% and 4% | Population Membrane Permeable-Phenotype (%) [1, 5]: 42% and 30% | Population Mitochondria Different-Phenotype (%) [1, 5]: 60% and 71% | Population Mitotic Cells (%) [1, 5]: 28% and 17% | Population Normal (%) [1, 5]: 94% and 95% | Population Pyknosed Nuclei (%) [1, 5]: 30% and 26% | Population Tubulin-Different-Phenotype (%) [1, 5]: 59% and 50% | Total Cell Count [1, 5]: 221 and 115 | Population Apoptotic (%) [1, 6]: 69% and 78% | Population Fragmented Nuclei (%) [1, 6]: 25% and 20% | Population Healthy Nuclei (%) [1, 6]: 66% and 70% | Population Hoechst High Intensity Objects (%) [1, 6]: 1% | Population Membrane Permeable-Phenotype (%) [1, 6]: 6% and 9% | Population Mitochondria Different-Phenotype (%) [1, 6]: 5% and 7% | Population Mitotic Cells (%) [1, 6]: 30% and 21% | Population Normal (%) [1, 6]: 98% | Population Pyknosed Nuclei (%) [1, 6]: 8% and 9% | Population Tubulin-Different-Phenotype (%) [1, 6]: 3% and 7% | Total Cell Count [1, 6]: 326 and 151 | Population Apoptotic (%) [1, 7]: 83% and 86% | Population Fragmented Nuclei (%) [1, 7]: 29% and 20% | Population Healthy Nuclei (%) [1, 7]: 38% and 46% | Population Hoechst High Intensity Objects (%) [1, 7]: 6% and 3% | Population Membrane Permeable-Phenotype (%) [1, 7]: 26% | Population Mitochondria Different-Phenotype (%) [1, 7]: 63% and 67% | Population Mitotic Cells (%) [1, 7]: 16% and 13% | Population Normal (%) [1, 7]: 93% and 96% | Population Pyknosed Nuclei (%) [1, 7]: 31% and 33% | Population Tubulin-Different-Phenotype (%) [1, 7]: 26% and 38% | Total Cell Count [1, 7]: 240 and 116 | Population Apoptotic (%) [1, 8]: 81% and 85% | Population Fragmented Nuclei (%) [1, 8]: 21% | Population Healthy Nuclei (%) [1, 8]: 70% and 66% | Population Hoechst High Intensity Objects (%) [1, 8]: 1% and 6% | Population Membrane Permeable-Phenotype (%) [1, 8]: 5% and 10% | Population Mitochondria Different-Phenotype (%) [1, 8]: 4% and 7% | Population Mitotic Cells (%) [1, 8]: 18% and 14% | Population Normal (%) [1, 8]: 98% and 93% | Population Pyknosed Nuclei (%) [1, 8]: 8% and 12% | Population Tubulin-Different-Phenotype (%) [1, 8]: 2% and 7% | Total Cell Count [1, 8]: 454 and 182 | Population Apoptotic (%) [1, 9]: 92% | Population Fragmented Nuclei (%) [1, 9]: 37% and 29% | Population Healthy Nuclei (%) [1, 9]: 27% and 34% | Population Hoechst High Intensity Objects (%) [1, 9]: 7% | Population Membrane Permeable-Phenotype (%) [1, 9]: 25% and 42% | Population Mitochondria Different-Phenotype (%) [1, 9]: 56% and 65% | Population Mitotic Cells (%) [1, 9]: 7% | Population Normal (%) [1, 9]: 92% | Population Pyknosed Nuclei (%) [1, 9]: 35% | Population Tubulin-Different-Phenotype (%) [1, 9]: 25% and 42% | Total Cell Count [1, 9]: 241 and 127 | Population Apoptotic (%) [2, 4]: 37% and 52% | Population Fragmented Nuclei (%) [2, 4]: 5% and 8% | Population Healthy Nuclei (%) [2, 4]: 83% and 78% | Population Hoechst High Intensity Objects (%) [2, 4]: 7% and 8% | Population Membrane Permeable-Phenotype (%) [2, 4]: 0% | Population Mitochondria Different-Phenotype (%) [2, 4]: 53% and 66% | Population Mitotic Cells (%) [2, 4]: 62% and 47% | Population Normal (%) [2, 4]: 92% and 91% | Population Pyknosed Nuclei (%) [2, 4]: 11% and 13% | Population Tubulin-Different-Phenotype (%) [2, 4]: 40% and 34% | Total Cell Count [2, 4]: 446 and 316 | Population Apoptotic (%) [2, 5]: 63% and 64% | Population Fragmented Nuclei (%) [2, 5]: 8% | Population Healthy Nuclei (%) [2, 5]: 49% and 67% | Population Hoechst High Intensity Objects (%) [2, 5]: 22% and 25% | Population Membrane Permeable-Phenotype (%) [2, 5]: 0% | Population Mitochondria Different-Phenotype (%) [2, 5]: 96% and 97% | Population Mitotic Cells (%) [2, 5]: 36% and 35% | Population Normal (%) [2, 5]: 77% and 74% | Population Pyknosed Nuclei (%) [2, 5]: 42% and 23% | Population Tubulin-Different-Phenotype (%) [2, 5]: 88% and 82% | Total Cell Count [2, 5]: 292 and 209 | Population Apoptotic (%) [2, 6]: 33% and 41% | Population Fragmented Nuclei (%) [2, 6]: 9% and 12% | Population Healthy Nuclei (%) [2, 6]: 79% and 78% | Population Hoechst High Intensity Objects (%) [2, 6]: 6% and 4% | Population Membrane Permeable-Phenotype (%) [2, 6]: 1% | Population Mitochondria Different-Phenotype (%) [2, 6]: 28% and 46% | Population Mitotic Cells (%) [2, 6]: 66% and 58% | Population Normal (%) [2, 6]: 93% and 95% | Population Pyknosed Nuclei (%) [2, 6]: 11% and 8% | Population Tubulin-Different-Phenotype (%) [2, 6]: 26% and 19% | Total Cell Count [2, 6]: 585 and 438 | Population Apoptotic (%) [2, 7]: 74% and 75% | Population Fragmented Nuclei (%) [2, 7]: 14% | Population Healthy Nuclei (%) [2, 7]: 37% and 62% | Population Hoechst High Intensity Objects (%) [2, 7]: 34% | Population Membrane Permeable-Phenotype (%) [2, 7]: 2% | Population Mitochondria Different-Phenotype (%) [2, 7]: 83% and 95% | Population Mitotic Cells (%) [2, 7]: 25% and 24% | Population Normal (%) [2, 7]: 65% | Population Pyknosed Nuclei (%) [2, 7]: 48% and 22% | Population Tubulin-Different-Phenotype (%) [2, 7]: 44% and 76% | Total Cell Count [2, 7]: 310 and 195 | Population Apoptotic (%) [2, 8]: 23% and 47% | Population Fragmented Nuclei (%) [2, 8]: 16% and 12% | Population Healthy Nuclei (%) [2, 8]: 77% and 82% | Population Hoechst High Intensity Objects (%) [2, 8]: 3% and 5% | Population Membrane Permeable-Phenotype (%) [2, 8]: 0% and 1% | Population Mitochondria Different-Phenotype (%) [2, 8]: 22% and 23% | Population Mitotic Cells (%) [2, 8]: 76% and 52% | Population Normal (%) [2, 8]: 96% and 94% | Population Pyknosed Nuclei (%) [2, 8]: 6% and 5% | Population Tubulin-Different-Phenotype (%) [2, 8]: 19% and 14% | Total Cell Count [2, 8]: 972 and 678 | Population Apoptotic (%) [2, 9]: 53% and 78% | Population Fragmented Nuclei (%) [2, 9]: 27% and 19% | Population Healthy Nuclei (%) [2, 9]: 24% and 47% | Population Hoechst High Intensity Objects (%) [2, 9]: 62% and 47% | Population Membrane Permeable-Phenotype (%) [2, 9]: 11% and 1% | Population Mitochondria Different-Phenotype (%) [2, 9]: 74% and 75% | Population Mitotic Cells (%) [2, 9]: 46% and 21% | Population Normal (%) [2, 9]: 37% and 52% | Population Pyknosed Nuclei (%) [2, 9]: 47% and 33% | Population Tubulin-Different-Phenotype (%) [2, 9]: 55% and 52% | Total Cell Count [2, 9]: 294 and 212 | Population Apoptotic (%) [3, 4]: 45% | Population Fragmented Nuclei (%) [3, 4]: 20% and 34% | Population Healthy Nuclei (%) [3, 4]: 65% and 37% | Population Hoechst High Intensity Objects (%) [3, 4]: 4% and 3% | Population Membrane Permeable-Phenotype (%) [3, 4]: 0% and 13% | Population Mitochondria Different-Phenotype (%) [3, 4]: 5% and 8% | Population Mitotic Cells (%) [3, 4]: 55% and 54% | Population Normal (%) [3, 4]: 95% and 96% | Population Pyknosed Nuclei (%) [3, 4]: 14% and 28% | Population Tubulin-Different-Phenotype (%) [3, 4]: 40% and 62% | Total Cell Count [3, 4]: 146 and 170 | Population Apoptotic (%) [3, 5]: 78% and 57% | Population Fragmented Nuclei (%) [3, 5]: 20% and 24% | Population Healthy Nuclei (%) [3, 5]: 56% and 44% | Population Hoechst High Intensity Objects (%) [3, 5]: 6% | Population Membrane Permeable-Phenotype (%) [3, 5]: 0% and 5% | Population Mitochondria Different-Phenotype (%) [3, 5]: 40% and 34% | Population Mitotic Cells (%) [3, 5]: 21% and 42% | Population Normal (%) [3, 5]: 93% | Population Pyknosed Nuclei (%) [3, 5]: 22% and 30% | Population Tubulin-Different-Phenotype (%) [3, 5]: 90% and 89% | Total Cell Count [3, 5]: 177 and 219 | Population Apoptotic (%) [3, 6]: 50% and 46% | Population Fragmented Nuclei (%) [3, 6]: 21% and 35% | Population Healthy Nuclei (%) [3, 6]: 64% and 44% | Population Hoechst High Intensity Objects (%) [3, 6]: 3% and 4% | Population Membrane Permeable-Phenotype (%) [3, 6]: 0% and 18% | Population Mitochondria Different-Phenotype (%) [3, 6]: 13% and 11% | Population Mitotic Cells (%) [3, 6]: 50% and 53% | Population Normal (%) [3, 6]: 96% and 95% | Population Pyknosed Nuclei (%) [3, 6]: 13% and 20% | Population Tubulin-Different-Phenotype (%) [3, 6]: 42% and 70% | Total Cell Count [3, 6]: 156 and 166 | Population Apoptotic (%) [3, 7]: 77% and 72% | Population Fragmented Nuclei (%) [3, 7]: 22% and 30% | Population Healthy Nuclei (%) [3, 7]: 62% and 51% | Population Hoechst High Intensity Objects (%) [3, 7]: 3% and 7% | Population Membrane Permeable-Phenotype (%) [3, 7]: 0% and 5% | Population Mitochondria Different-Phenotype (%) [3, 7]: 58% and 32% | Population Mitotic Cells (%) [3, 7]: 22% and 27% | Population Normal (%) [3, 7]: 96% and 92% | Population Pyknosed Nuclei (%) [3, 7]: 14% and 18% | Population Tubulin-Different-Phenotype (%) [3, 7]: 89% and 81% | Total Cell Count [3, 7]: 193 and 237 | Population Apoptotic (%) [3, 8]: 50% and 54% | Population Fragmented Nuclei (%) [3, 8]: 27% and 38% | Population Healthy Nuclei (%) [3, 8]: 63% and 47% | Population Hoechst High Intensity Objects (%) [3, 8]: 4% and 6% | Population Membrane Permeable-Phenotype (%) [3, 8]: 2% and 9% | Population Mitotic Cells (%) [3, 8]: 50% and 45% | Population Normal (%) [3, 8]: 95% and 93% | Population Pyknosed Nuclei (%) [3, 8]: 9% and 14% | Population Tubulin-Different-Phenotype (%) [3, 8]: 46% and 58% | Total Cell Count [3, 8]: 177 and 166 | Population Apoptotic (%) [3, 9]: 85% and 75% | Population Fragmented Nuclei (%) [3, 9]: 22% and 31% | Population Healthy Nuclei (%) [3, 9]: 65% and 59% | Population Hoechst High Intensity Objects (%) [3, 9]: 7% and 3% | Population Membrane Permeable-Phenotype (%) [3, 9]: 0% and 3% | Population Mitochondria Different-Phenotype (%) [3, 9]: 43% and 24% | Population Mitotic Cells (%) [3, 9]: 14% and 25% | Population Normal (%) [3, 9]: 92% and 96% | Population Pyknosed Nuclei (%) [3, 9]: 12% and 8% | Population Tubulin-Different-Phenotype (%) [3, 9]: 92% and 74% | Total Cell Count [3, 9]: 189 and 241
